Screening results as filed in PubChem.
M5 ag = human M5 muscarinic receptor agonists, primary screen, CHO-K1 cells, Fluo-8 calcium fluorescence | Muscarinic acetylcholine receptor M5 (Homo sapiens), P08912 | AID 624037, 2012 | 360,000 tested, 0.19% active | activation, % at 3 µM | CHO-K1 hM5 cells; 0% DMSO wells, 100% maximal acetylcholine response;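 active = activation above the run's mean over test compounds plus 3 SD, cut at about 23% in these data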;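 note: signal is peak over basal fluorescence ratio across the kinetic read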
Target sequence (P08912 whole entry, looked up): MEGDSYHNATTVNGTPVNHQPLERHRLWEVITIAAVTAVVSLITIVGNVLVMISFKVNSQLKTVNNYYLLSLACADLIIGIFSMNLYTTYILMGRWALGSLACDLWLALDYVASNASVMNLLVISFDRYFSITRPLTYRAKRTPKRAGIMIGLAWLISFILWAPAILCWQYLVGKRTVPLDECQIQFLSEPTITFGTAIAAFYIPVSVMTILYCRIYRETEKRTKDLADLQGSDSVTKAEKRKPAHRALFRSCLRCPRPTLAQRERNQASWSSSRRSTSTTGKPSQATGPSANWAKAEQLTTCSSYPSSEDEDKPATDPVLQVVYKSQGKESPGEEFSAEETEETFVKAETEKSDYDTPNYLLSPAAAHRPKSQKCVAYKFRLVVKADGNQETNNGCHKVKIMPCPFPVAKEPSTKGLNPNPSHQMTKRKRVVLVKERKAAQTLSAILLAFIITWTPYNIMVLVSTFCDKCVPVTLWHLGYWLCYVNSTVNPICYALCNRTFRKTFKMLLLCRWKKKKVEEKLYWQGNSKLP
CHRM1 agonist = human M1 muscarinic receptor agonists, primary screen, Fluo-8 calcium fluorescence, CHO-K1 cells, HTS; CHO-K1 hM1, agonist mode; 0% DMSO, 100% acetylcholine EC100; activation, % at 3 µM; 360,000 tested, 0.33% active;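 active = activation above the run's mean compound activation plus 3 SD, cut at about 16% in these data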;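 note: peak over basal fluorescence ratio within a 140 s kinetic read after compound addition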
CHRM5 antagonist = human M5 muscarinic receptor antagonists, primary screen, CHO cells, Fluo-8 calcium fluorescence; Muscarinic acetylcholine receptor M5 (Homo sapiens), P08912; CHO-hM5 cells, ACh EC80; inhibition, % at 3 µM; 360,000 tested, 0.59% active;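 active = inhibition above a per-plate cutoff, the mean of that plate's test compounds plus 3 SD, cut at about 27% in these data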
M5 PAM = human M5 muscarinic receptor positive allosteric modulators, primary screen, CHO-K1 cells, Fluo-8 calcium fluorescence; Muscarinic acetylcholine receptor M5 (Homo sapiens), P08912; CHO-K1 hM5, ACh EC20 PAM; 0% = ACh EC20, 100% = ACh EC100; activation, % at 3 µM; 360,000 tested, 0.3% active; AID 624038, 2012;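 active = activation above the run cutoff, the mean activation of all test compounds plus 3 SD, cut at about 18% in these data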
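Replicates: One well per compound, no replicates | System: Human M5 receptor in CHO-K1 cells | Benchmarks: Low control EC20 acetylcholine (0%), high control EC100 acetylcholine (100%) | Probe or stimulus: Acetylcholine, EC20 level | Times: Fluo-8 loading 80 min at 37 °C plus 30 min room temperature | Signal: Intracellular calcium via Fluo-8 fluorescence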
M1 antag = human M1 muscarinic receptor antagonists, primary screen, CHO-K1 cells, Fluo-8 calcium fluorescence, 1536-well | inhibition, % at 3 µM | AID 588852, 2011 | 360,000 tested, 1.3% active | Muscarinic acetylcholine receptor M1 (Homo sapiens), P11229 | CHO-K1 hM1, ACh EC80 antagonist;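 active = percent inhibition above its own plate's cutoff, namely the mean of that plate's compound wells plus 3 SD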;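 note: peak over basal fluorescence ratio during 140 s after agonist addition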
M1 PAM = human M1 muscarinic receptor positive allosteric modulators, primary screen, CHO-K1 cells, Fluo-8 calcium fluorescence, 1536-well | Muscarinic acetylcholine receptor M1 (Homo sapiens), P11229 | AID 588819, 2011 | 360,000 tested, 0.088% active | CHO-K1 hM1, ACh EC20; 0% = ACh EC20, 100% = maximal ACh | activation, % at 3 µM; in the data active = activation above about 19%, passing the limit was not always enough
Numbers stand for hits; 0 = inactive; - = no result given. The list is not random: actives were taken first. Their share in the collection is about 2.1%.

SMILES	M5 ag	CHRM1 agonist	CHRM5 antagonist	M5 PAM	M1 antag	M1 PAM
COC(=O)C1CCN(C(=O)COC(=O)c2n[nH]c3ccccc23)CC1	0	0	0	0	0	0
COc1cccc(CN(C)C(=O)c2cccc(S(=O)(=O)N3CCN(Cc4ccccc4)CC3)c2)c1OC	0	0	0	0	0	0
CC(C)(C)c1ccc(-n2ncc3c2CCCC3NC(=O)c2ccncc2)cc1 (configuration not stated)	0	0	0	0	62	0
O=C(NC1CCCc2c1cnn2-c1cc(F)cc(F)c1)c1ccncc1 (configuration not stated)	0	0	0	0	0	0
COC(=O)/C=C1\S/C(=N/NC(=O)c2ccc(OC)cc2)NC1=O	0	0	30	0	0	0
COCc1ccc(C(=O)N(C)C2CCCN(Cc3ccccc3F)C2)o1 (configuration not stated)	0	0	0	0	90	0
COC(=O)C[C@@H]1CC[C@@H](NS(=O)(=O)c2ccc(F)cc2)[C@@H](CO)O1	0	-	0	0	-	-
O=C(c1ccc(-c2ccccc2)cc1)C1CCCN(Cc2ccncc2)C1 (configuration not stated)	0	0	0	0	0	0
CC(=O)/C(C(=N)N1CCN(C(c2ccccc2)c2ccccc2)CC1)=C(\C)O	0	0	83	0	99	0
CC(C)CN1C(=S)SC(C)(C)C1n1oc(=O)n(-c2ccc(Cl)cc2)c1=O (configuration not stated)	0	0	0	0	51.4	0
CCCCCCC(=O)N(O)C1CC(=O)N(c2ccc(Cl)cc2)C1=O (configuration not stated)	0	0	0	0	0	0
Cc1cc(CSc2ccccc2)ccc1NC(=O)COc1ccccc1	0	0	0	0	0	0
CC(OC(=O)Cc1n[nH]c(=O)c2ccccc12)C(=O)Nc1cc(Cl)cc(Cl)c1 (configuration not stated)	0	0	0	0	0	0
O=C(Nc1cccc(F)c1)Nc1cccc(Cl)c1	0	0	28	0	43	0
O=C(N1CCCC1)C12CCC3CC(CC(C3)C1)C2	0	0	0	19	0	0
CCN(CC)CCNC(=O)c1ccc(NC(=O)c2cn(-c3ccc(F)cc3)nc2-c2cccc(OC)c2)cc1	0	0	66.7	0	99.3	0
CCc1cc2c(=O)n(-c3ccccc3)cnc2s1	0	0	0	0	0	0
COc1cc(NS(=O)(=O)c2ccc(N/C=C(\C#N)c3nc4ccccc4o3)cc2)nc(OC)n1	0	0	0	0	0	0
CC(C)(C#CCN1CCCCC1)OCCOC(c1ccccc1)c1ccccc1	0	0	30	0	99	0
CCCNC(=O)C1(C)CCCN(Cc2ccc(Oc3ccccc3)cc2)C1 (configuration not stated)	0	0	0	0	40	0
COc1ccc(C2C(C(=O)NCC3CCCO3)CCC(=O)N2c2ccc3c(c2)OCO3)cc1 (configuration not stated)	0	0	0	0	0	0
O=C(O)c1ccc2c(=O)n(-c3ccc(F)cc3)c(=S)[nH]c2c1	0	0	0	0	38	0
Cc1ccc(NC(=O)c2ccc3c(c2)[nH]c(=O)n3C(C)C)cc1	0	0	28	0	0	0
O=C(N/N=C/c1c[nH]c2ccccc12)c1cccc(O)c1	0	0	0	0	0	0
CN(C)c1ccc(C(=O)OCC(=O)Nc2cccc(S(=O)(=O)N3CCCC3)c2)cc1	0	0	0	0	0	0
CC(=O)c1ccc(NC(=O)CN2CCN(CC(=O)Nc3ccc(C(C)=O)cc3)CC2)cc1	0	0	0	27	0	0
